The values below come from ChEMBL document CHEMBL4513216, “Probing the Open Global Health Chemical Diversity Library for Multistage-Active Starting Points for Next-Generation Antimalarials” (ACS Infect Dis, 2020).

A short description of the data set: Toxicity liver stage against HepG2, at 10uM. In kind it is cell-based. On the set-up: test concentration 10 uM, cell line HepG2-A16-CD81EGFP. The settings on record: human, HepG2-A16-CD81EGFP cells; read-out: INHIBITION
An outline of the steps:
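Uninfected HepG2-A16-CD81EGFP cells, 3 × 10^3 per well, 1536-well, plated on prespotted compound at 10 μM final, parasite-free screening media added to match infected plates; puromycin 10 μM positive, DMSO 0.5% negative; run in parallel with 48 h PbLuc assay at 37 °C, 5% CO2; viability by CellTiter-Glo luminescence, normalized to controls.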
As to `Cc1csc(CCNc2ccc(C#N)cn2)n1`, the cytotoxicity at 10 µM is 0.738%.

For the molecule `Cc1nn(C)c(Cl)c1S(=O)(=O)N(C)C`, the cytotoxicity at 10 µM stood at 3.66%.

With `CC(=O)c1nn(-c2cccc(Cl)c2)c(C)c1C(C)=O`, the cytotoxicity at 10 µM is -3.55%.

For the molecule `COc1cccc2c3c(c(=O)n(C)c12)CCC(C)(C)O3`, the cytotoxicity at 10 µM was found to be 0.55%.

With `CC(NC(=O)c1ccc(Cl)cc1)c1nnc(SCC(N)=O)n1C` (stereo not given), the cytotoxicity at 10 µM stood at 6.27%.

For the molecule `CCn1nnc(NCc2ccc(-c3ccc(Br)cc3)o2)n1`, the cytotoxicity at 10 µM was -10.1%.

On to `CCn1ccc(-c2cc(C(=O)O)n3nc(C)c(Cl)c3n2)n1`, for which the cytotoxicity at 10 µM is -3.48%.

On to `CN(C)Cc1cnc(C2CCN(C(=O)c3cccc(Cl)c3)C2)[nH]1` (stereo not given), for which the cytotoxicity at 10 µM was -3.36%.

Consider `Cc1csc(NC(=O)C2(C)CN(C)CCO2)n1` (stereo not given), for which the cytotoxicity at 10 µM was -3.67%.

Regarding `CN1C[C@@H](c2cccc(F)c2)[C@H]2[C@H]1CCCCCN2C(=O)C1CC1`, the cytotoxicity at 10 µM came to 4.21%.

Take `CN(C)c1nccc(C2CCCN2S(=O)(=O)c2cn(C)cn2)n1` (stereo not given): the cytotoxicity at 10 µM was -20.2%.

Take `Cc1cc(C)nc(C2CCN(C(=O)c3cnc(N(C)C)nc3)C2)n1` (stereo not given): the cytotoxicity at 10 µM was -18.1%.

`COc1ccc(OC)c(C(O)CN2CCC(N3CCC(C)CC3)CC2)c1` (stereo not given): the cytotoxicity at 10 µM was -25.5%.

With `CN(C)CC(=O)N1CCCCC1c1nc(N)ncc1-c1ccccc1` (stereo not given), the cytotoxicity at 10 µM is -0.155%.

On to `O=C(CNC1CCc2ncnn2C1)NCCc1cccs1` (stereo not given), for which the cytotoxicity at 10 µM is -10.9%.

`O=S(=O)(c1ccc(C(F)(F)F)cc1)N1CCC(OCc2ccccn2)C1` (stereo not given): the cytotoxicity at 10 µM is 1.22%.

For `Cc1nnc(NCCC(=O)NCc2ccccc2)c(C#N)c1C`, the cytotoxicity at 10 µM was -3.57%.

With `CCN(Cc1nnnn1C1CC1)c1cc(C)ccc1C`, the cytotoxicity at 10 µM came out at 9.21%.

As to `CCC(NCc1cccc(Cl)c1)c1ccccc1OCC(=O)NC` (stereo not given), the cytotoxicity at 10 µM was -2.65%.

In the case of `Cc1ccc(C2CSCCN2C(=O)c2ccnc(N(C)C)c2)o1` (stereo not given), the cytotoxicity at 10 µM came to 12.8%.

With `Cc1n[nH]c(C2CN(Cc3csc(C4CC4)n3)CCO2)n1` (stereo not given), the cytotoxicity at 10 µM is -0.18%.

With `CC(NC(=O)c1ccc(CS(C)(=O)=O)o1)c1ccc(F)c(F)c1` (stereo not given), the cytotoxicity at 10 µM is -5.85%.

For the molecule `CCC1CN(C(=O)COc2ccc(C)nc2)CCO1` (stereo not given), the cytotoxicity at 10 µM is -3.7%.

Consider `COC(C)(C)c1noc(C2(C#N)CCCCC2)n1`, for which the cytotoxicity at 10 µM was -2.11%.

As to `Cc1cccc(-c2nc(N)nc3c2CN(C(=O)C2CCCC2)C3C)c1` (stereo not given), the cytotoxicity at 10 µM was found to be 13.2%.

With `Cn1c(-c2ccccc2Cl)nc2cc(C(=O)NCCS(C)(=O)=O)cnc21`, the cytotoxicity at 10 µM is -3.2%.

`Cc1nc(CCN)cc(N(C)Cc2nc3ccc(F)cc3[nH]2)n1`: the cytotoxicity at 10 µM was -0.581%.

For `O=C(Nc1ccccc1OCCc1ccccn1)N1CCOCC(O)C1` (stereo not given), the cytotoxicity at 10 µM was 4.25%.

For the molecule `c1cn(Cc2nnc(C3CCN(C4CCCCC4)CC3)n2C2CC2)cn1`, the cytotoxicity at 10 µM is -6.79%.

With `C[C@@H]1CN(C(=O)C2CCS(=O)(=O)CC2)CC[C@@]1(O)C1CCOCC1`, the cytotoxicity at 10 µM is -9.34%.

Consider `c1cc2c(cc1C[C@@H]1CC[C@H](CN3CCCOCC3)O1)OCO2`, for which the cytotoxicity at 10 µM is -12.9%.

On to `c1ccc2c(c1)CC(CNCc1ccncc1)(N1CCCCC1)C2`, for which the cytotoxicity at 10 µM was -7.72%.

Regarding `CN(C)c1ccc(C(=O)N2CCCN(Cc3cnn(C)c3)CC2)nn1`, the cytotoxicity at 10 µM was -5.28%.

Consider `Cc1cc(C)c(CNC(=O)C2CCN(c3cnccn3)CC2)c(=O)[nH]1`, for which the cytotoxicity at 10 µM was -10.7%.

Consider `CCOC(=O)CSc1nnc([C@@H](N)CC(C)C)o1`, for which the cytotoxicity at 10 µM amounted to 6.76%.

In the case of `COc1cccc2[nH]c(C(=O)N3CCNCC3C(N)=O)cc12` (stereo not given), the cytotoxicity at 10 µM worked out at 4.57%.

For the molecule `CN(C)C(=O)c1ccc(C2CCCNC2)nc1` (stereo not given), the cytotoxicity at 10 µM was -20.7%.

On to `COCCC(=O)NC1CCN(CC2(c3cccc(F)c3)CCCC2)CC1`, for which the cytotoxicity at 10 µM is -24.7%.

Consider `CCCn1nccc1NC(=O)CN1CCCC1Cn1cccn1` (stereo not given), for which the cytotoxicity at 10 µM is -5.47%.

Regarding `O=C1CCCC2=Nc3nonc3NC(c3ccccc3F)C12` (stereo not given), the cytotoxicity at 10 µM is 1.08%.
